This is an account of results in the RNAGym collection of RNA variant scans (doi:10.1126/science.aae0568).

Variants at the floor of the assay were thinned out.

B1: tRNA (parent)
chain: GUUCCGUUGGCGUAAUGGUAACGCGUCUCCCUCCUAAGGAGAAGACUGCGGGUUCGAGUCCCGUACGGAACG

In this data set the parent is B1. The experiment in a line: yeast fitness relative to wild type (ratio to wild type); higher = fitter; tRNA-Arg(CCU), competitive growth, 37 C, YPD. In short, it runs like this: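 Amplicons of the tRNA-Arg(CCU) gene were sequenced, 100-nucleotide paired-end, from the start population and from each end population of a pooled yeast competition. The competition, in six parallel replicates, lasted 24 hours in YPD at 37°C. Fitness relative to wild type was calculated from changes in genotype frequencies. Genotypes had to have ≥ 100 starting reads, and estimates < 0.5 were set to 0.5.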
Consider A40C C49G A65G, for which the yeast fitness was 0.584.

With A40G C62U A65U, the yeast fitness was not above 0.5.

With A40G C66U, the yeast fitness was determined as 0.792.

Regarding G41A A43G, the yeast fitness was determined as 0.81.

Regarding G41A C46G G48A U54C C55U A70C, the yeast fitness came out at 0.542.

Regarding G41A A43G C60U, the yeast fitness turned out to be 0.507.

On to A40U C66G, for which the yeast fitness was 0.71.

For the variant A40U C66U, the yeast fitness came out at 0.904.

On to A40C G41C G68C, for which the yeast fitness was 0.542.

Consider A40U A45U G67C, for which the yeast fitness turned out to be 0.582.

Take G41A C60G C61U A65G: the yeast fitness turned out to be 0.644.

Consider A40U C49U C62U A69G, for which the yeast fitness came to 0.904.

On to A40G C60U, for which the yeast fitness amounted to 0.674.

Regarding A40G G58A A69U, the yeast fitness was 1.04.

For G41A A42G, the yeast fitness was determined as 0.911.

For G41A A42C, the yeast fitness is 0.726.

As to A40C A45G G63A, the yeast fitness is 0.518.

Consider A40G C46U U53G, for which the yeast fitness is not above 0.5.

For the variant A40C A57G G67A, the yeast fitness was found to be 0.554.

As for A40U U47C A65C, the yeast fitness is 0.534.

For A40C C55G A69U, the yeast fitness is not above 0.5.

Regarding A40G C46U C60G C66G, the yeast fitness was not above 0.5.

In the case of A40U G68A, the yeast fitness worked out at 0.923.

As for A40U U53C, the yeast fitness worked out at 0.735.

G41A C60G U64C A65G: the yeast fitness is not above 0.5.

With A40C G44A, the yeast fitness is 0.913.

As to A40C G68A, the yeast fitness came out at 0.933.

Turning to A40U A65G A70U, the yeast fitness worked out at 0.591.

Regarding A40U G52A C60U G63C, the yeast fitness stood at 0.661.

For A40G U53A G63A, the yeast fitness was not above 0.5.

Take A40G C55U G56A U64G A69U: the yeast fitness is not above 0.5.

For A40G C55A C61U, the yeast fitness is not above 0.5.

As to A40G A42G U59C, the yeast fitness came out at 0.618.

On to A40G G41A C55U, for which the yeast fitness was not above 0.5.

Consider A40C C46U C55G A70U, for which the yeast fitness was determined as 0.503.

Consider A40G U64A, for which the yeast fitness came to 0.737.

Take A40U U64C A70U: the yeast fitness was found to be 0.727.

For A40C A69G, the yeast fitness worked out at 0.985.

For the variant A40U U64A, the yeast fitness was 0.675.

For the variant G41A C60G G67A, the yeast fitness came out at 0.534.

For the variant A40G A69U, the yeast fitness is 1.06.

Consider A40G C62A, for which the yeast fitness came out at 0.641.

In the case of A40G C62U, the yeast fitness was 0.715.

As to A40G G68A, the yeast fitness stood at 0.953.

With A40G G68C, the yeast fitness turned out to be 0.709.

In the case of A40G C49G, the yeast fitness amounted to 0.655.

For A40G G67A A69C, the yeast fitness amounted to 0.513.

In the case of A40G A42U G67C, the yeast fitness was not above 0.5.

On to A40G A43G G67C, for which the yeast fitness came out at 0.725.

Take A40C C49A: the yeast fitness is 0.668.

For A40U A43C G52A, the yeast fitness worked out at 0.667.

With A40U U54C C62U, the yeast fitness was 0.528.

Take A40G A45C: the yeast fitness worked out at 0.846.

As for A40C C61U, the yeast fitness turned out to be 0.799.

In the case of A40C C61A, the yeast fitness worked out at 0.716.

As to A40U A65C A69U, the yeast fitness turned out to be 0.699.

As to A40C C62A, the yeast fitness worked out at 0.651.

For A40C C62G, the yeast fitness is 0.66.

On to A40U C49U C61U A70G, for which the yeast fitness is not above 0.5.

Turning to A40C U59G C60G, the yeast fitness was not above 0.5.

With A40G G48A G63A, the yeast fitness turned out to be 0.774.

For A40G G50A, the yeast fitness turned out to be 0.944.

Consider A40U A42G G63A, for which the yeast fitness was found to be 0.511.

On to A40U G67A A70C, for which the yeast fitness is 0.572.

Turning to A40G C49G U59G G67C, the yeast fitness worked out at 0.706.

A40U G48A U64G: the yeast fitness turned out to be 0.631.

For A40G A43U C49U C66U, the yeast fitness was not above 0.5.

As for G41A A43G C66A, the yeast fitness is not above 0.5.

On to A40U C49G A70U, for which the yeast fitness worked out at 0.535.

Regarding A40U A57G U59C U64G, the yeast fitness was not above 0.5.

For A40U G44C, the yeast fitness is 0.954.

On to G41A C55G C66U, for which the yeast fitness is not above 0.5.

As for A40U G67A, the yeast fitness was found to be 0.82.

On to A40G C46A C61U G67A, for which the yeast fitness was not above 0.5.

Take A40C A57C C61A: the yeast fitness is not above 0.5.

A40G G51A C55U: the yeast fitness came to 0.556.

For the variant G41A A45G G56A, the yeast fitness was found to be 0.582.

For the variant A40U U53A C61U, the yeast fitness is not above 0.5.

Turning to A40C U59A, the yeast fitness was determined as 0.801.

A40G C46G U53G U64G: the yeast fitness was not above 0.5.

Take G41A C49U A70U: the yeast fitness is 0.708.

For the variant G41A A43G C60U A70C, the yeast fitness stood at 0.542.

Consider A40C A57U G58A, for which the yeast fitness worked out at 0.644.

With A40G G44C A57G C60A, the yeast fitness was not above 0.5.

Regarding A40G A57U, the yeast fitness turned out to be 0.624.

G41A A45U G58U C60A: the yeast fitness came out at 0.583.

In the case of A40U A42G, the yeast fitness stood at 0.983.

For A40C G41A U47A G67C, the yeast fitness turned out to be 0.637.

Regarding A40U A43G A65U, the yeast fitness was found to be 0.675.

G41A A42C A65C: the yeast fitness was determined as 0.565.

Take A40G G52A G56U: the yeast fitness is not above 0.5.

Turning to A40G C62U C66G A69C, the yeast fitness is not above 0.5.

A40G C46U U64C: the yeast fitness is 0.607.

Regarding A40U U54A, the yeast fitness was 0.576.

For the variant A40U U54C, the yeast fitness was 0.802.

As to A40U A42G C55A, the yeast fitness was not above 0.5.

Consider A40G G56A, for which the yeast fitness is 0.998.

For A40G C61U G68A, the yeast fitness is not above 0.5.

In the case of A40U A43U C60U C62U C66U, the yeast fitness is not above 0.5.

Take A40G C61G: the yeast fitness is 0.628.

Turning to A40G C61U, the yeast fitness was 0.741.

As for A40G A43C, the yeast fitness is 1.04.

In the case of A40G A43U, the yeast fitness came out at 0.995.

As to A40G A43G, the yeast fitness turned out to be 0.787.

Take A40U C55A G68U: the yeast fitness was not above 0.5.

For A40U G52C C60G, the yeast fitness was not above 0.5.

Turning to A40U C49U C62A C66A, the yeast fitness is not above 0.5.

As for A40G G41A A42C A43G G44A A70U, the yeast fitness is not above 0.5.

As to A40G G48A, the yeast fitness was 1.01.

As for A40G G48C, the yeast fitness is 0.866.

In the case of G41A A57U C60A G68C, the yeast fitness was not above 0.5.

Turning to A40C G52C C66U G67A, the yeast fitness is not above 0.5.

For the variant G41A A42U G50C A70G, the yeast fitness is not above 0.5.

With A40C G56A A70G, the yeast fitness worked out at 0.556.

For the variant A40C C66U, the yeast fitness came to 0.895.

As for A40U G56A G58C, the yeast fitness came out at 0.786.

Regarding A40U G63C, the yeast fitness came to 0.729.

For A40U G63A, the yeast fitness was 0.721.

As to A40G G58C C61G A65C, the yeast fitness was not above 0.5.

For A40U U47C A69U, the yeast fitness was determined as 0.815.

On to A40U G52C, for which the yeast fitness worked out at 0.608.

A40C A45C A65G G68U: the yeast fitness was not above 0.5.

On to A40C U53C U59A C66U, for which the yeast fitness was not above 0.5.

For the variant A40G U53A, the yeast fitness turned out to be 0.654.

For the variant G41A A70C, the yeast fitness came to 0.901.

As for G41A A70U, the yeast fitness is 0.977.

Consider G41A C60G G63A A65G, for which the yeast fitness is 0.529.

Regarding A40U C60U, the yeast fitness is 0.832.

For A40U A42C C66A, the yeast fitness is not above 0.5.

For the variant A40U A45G C60A, the yeast fitness is not above 0.5.

A40G A65U: the yeast fitness amounted to 0.813.

As for A40G A65C, the yeast fitness was determined as 0.858.

Take A40G A65G: the yeast fitness is 0.984.

G41A A45U U47A C62U A69U: the yeast fitness was not above 0.5.

As to A40U A43C U59C, the yeast fitness amounted to 0.752.

With A40G A42G A43G U59C, the yeast fitness is not above 0.5.

For the variant A40G C61U A70U, the yeast fitness amounted to 0.612.

Take A40U A70G: the yeast fitness was determined as 0.934.

In the case of A40U A70C, the yeast fitness came out at 0.941.

Regarding A40U A70U, the yeast fitness was 0.99.

On to A40C A57C, for which the yeast fitness came out at 0.637.

For the variant A40C A57U, the yeast fitness came out at 0.789.

Turning to A40G G48A A65C G67C, the yeast fitness was not above 0.5.

Regarding A40G C46A, the yeast fitness is 1.04.

As to A40C G56A, the yeast fitness was found to be 0.883.

As for A40C G56C, the yeast fitness is 0.609.

A40C C60A: the yeast fitness was 0.654.

A40C C46G: the yeast fitness came out at 0.975.

As for A40G C55U, the yeast fitness was 0.663.

In the case of A40U C61U, the yeast fitness came to 0.783.

Take A40U G51C: the yeast fitness came out at 0.518.

As to A40U C62U, the yeast fitness came out at 0.87.

Turning to A40C G51A, the yeast fitness was 0.84.

A40G G44A U47C: the yeast fitness worked out at 0.571.

In the case of A40U A45C, the yeast fitness is 0.871.

Regarding A40U G50A, the yeast fitness amounted to 0.801.

For the variant A40U G50C, the yeast fitness stood at 0.726.

For A40G A57U A65G, the yeast fitness was determined as 0.531.

Consider A40U C55A, for which the yeast fitness is 0.584.

For the variant G41A C46G G50A C62A, the yeast fitness turned out to be 0.537.

On to G41A A43G A70U, for which the yeast fitness worked out at 0.659.

Take A40C G48A C60G: the yeast fitness amounted to 0.683.

Turning to A40G A42G, the yeast fitness amounted to 0.986.

Consider A40G C62U C66A A70C, for which the yeast fitness was 0.563.

With A40U G44C U64C, the yeast fitness stood at 0.944.

On to A40G A43U C46G C49G C62U, for which the yeast fitness is 0.532.

Consider A40G C49U U59A, for which the yeast fitness came to 0.572.
